Here are results for six molecules from ChEMBL document CHEMBL1123462, “Indolo[2,1-c][1,4]benzodiazepines: a new class of antiallergic agents” (J Med Chem, 1986).

In experiment [1] the test system is Rattus norvegicus. As to the kind of experiment: Compound was tested for the inhibition of rat passive cutaneous anaphylaxis (PCA) at 10 mg/kg dose ip. The experiment is classed as functional. The following applies: route intraperitoneal.
Experiment [2] has as its system Cavia porcellus. As to the kind of experiment: Compound was tested for the inhibition of guinea pig active lung anaphylaxis (ALA) administered intravenously. The following applies: iv. The experiment is classed as functional. The procedure, abridged:
(§1)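 Guinea pigs were sensitized with egg albumin 1 mg sc plus Bordetella pertussis vaccine adjuvant. Two weeks later: pentobarbital 65 mg/kg ip, then trachea, jugular vein and carotid cannulated. Drug given iv before an iv egg albumin challenge (0.5 mg/kg). Airway resistance (bronchoconstriction) and arterial pressure monitored. %inhibition given as mean ± SE; ED50 iv with 95% confidence limits.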

For experiment [3], the system named is Rattus norvegicus. As to the kind of experiment: Compound was tested for percent inhibition, at 0.12 mg/kg administered intraperitoneally against rat passive cutaneous anaphylaxis by Dunnett's test. The experiment is classed as functional. The conditions noted are these: ip, read-out: Inhibition, route intraperitoneal. In a few lines:
(§2)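 Male Sprague-Dawley rats were given 0.05 mL of high-titer IgE rat anti-ovalbumin antiserum intradermally. 24 h later: iv ovalbumin plus Evans Blue in saline, with simultaneous intradermal serotonin and histamine. Drug given ip 1 h before antigen. At 30 min, skin was reflected and wheal size and colour scored against a chart. %inhibition = (1 − mean treated/mean control score)×100. Dunnett's test, p ≤ 0.05.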

Experiment [4] deals with Rattus norvegicus. As to the kind of experiment: Compound was tested for percent inhibition, at 0.12 mg/kg administered intraperitoneally against histamine. The following applies: ip, read-out: Inhibition, route intraperitoneal. The experiment is classed as functional. In a few lines:
as §2

The test system of experiment [5] is Rattus norvegicus. As to the kind of experiment: Compound was tested for percent inhibition, at 0.37 mg/kg administered intraperitoneally against histamine by Dunnett's test. The conditions noted are these: ip, route intraperitoneal. The experiment is classed as functional. The procedure, abridged:
as §2

Experiment [6] deals with Cavia porcellus. As to the kind of experiment: Compound was tested for the inhibition of guinea pig active lung anaphylaxis (ALA) at 1 mg/kg iv. The experiment is classed as functional. The procedure, abridged: as §1
Experiment [7] relates to Rattus norvegicus. As to the kind of experiment: Compound was tested for percent inhibition, at 0.37 mg/kg administered intraperitoneally against serotonin by Dunnett's test. The experiment is classed as functional. The conditions noted are these: ip, route intraperitoneal. In a few lines: as §2
The subject of experiment [8] is Rattus norvegicus. As to the kind of experiment: Compound was tested for the inhibition of rat passive cutaneous anaphylaxis (PCA) at 0.37 mg/kg dose ip (1h pretreatment). The experiment is classed as functional. The conditions noted are these: route intraperitoneal. The procedure, abridged: as §2
In experiment [9] the test system is Rattus norvegicus. As to the kind of experiment: Compound was tested for the inhibition of rat passive cutaneous anaphylaxis (PCA) administered intraperitoneally. The experiment is classed as functional. The conditions noted are these: ip. The procedure, abridged:
as §2

In experiment [10] the test system is Rattus norvegicus. As to the kind of experiment: Compound was tested for percent inhibition, at 0.12 mg/kg administered intraperitoneally against serotonin by Dunnett's test. The experiment is classed as functional. The following applies: ip, read-out: Inhibition, route intraperitoneal. In a few lines:
as §2

The test system of experiment [11] is Rattus norvegicus. As to the kind of experiment: Compound was tested […] for the inhibition of serotonin release in rat peritoneal cell. The experiment is classed as functional.
Experiment [12] deals with Rattus norvegicus. As to the kind of experiment: Compound was tested for percent inhibition, at 1 mg/kg administered intravenously against rat passive cutaneous anaphylaxis by Dunnett''s test. The conditions noted are these: iv, read-out: Inhibition.
Experiment [13] deals with Rattus norvegicus. As to the kind of experiment: Compound was tested for the inhibition of rat passive cutaneous anaphylaxis (PCA) at 10 mg/kg dose iv (5 min pretreatment). The experiment is classed as functional. In a few lines:
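Rat skin IgE/ovalbumin PCA with simultaneous intradermal histamine and serotonin wheals. Drug given iv 5 min before the iv ovalbumin/Evans Blue challenge. Read 30 min later by wheal size and colour score. %inhibition = (1 − mean treated/mean control score)×100. Dunnett's test, p ≤ 0.05.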

Experiment [14] has as its system Rattus norvegicus. As to the kind of experiment: Compound was tested for percent inhibition, at 10 mg/kg administered intravenously against serotonin by Dunnett's test. The conditions noted are these: iv.
The test system of experiment [15] is Cavia porcellus. As to the kind of experiment: Compound was tested for the inhibition of guinea pig active lung anaphylaxis (ALA) at 100 mg/kg iv. The experiment is classed as functional. In a few lines: as §1
The subject of experiment [16] is Rattus norvegicus. As to the kind of experiment: Compound was tested for percent inhibition, at 1 mg/kg administered intravenously against histamine. The conditions noted are these: iv, read-out: Inhibition.
Experiment [17] concerns Rattus norvegicus. As to the kind of experiment: Compound was tested for percent inhibition, at 10 mg/kg administered intravenously against histamine by Dunnett's test. The following applies: iv.
Experiment [18] concerns Rattus norvegicus. As to the kind of experiment: Compound was tested for the inhibition of rat passive cutaneous anaphylaxis (PCA) at 10 mg/kg dose ip (1h pretreatment). The experiment is classed as functional. The conditions noted are these: route intraperitoneal.

SMILES strings stand for the structures.

Molecule `O=C1Nc2ccccc2Cn2c1cc1ccccc12` displayed an inhibition in vivo at 10 mg/kg in the experiment with Rattus norvegicus [1] of 23.2%.
One may read the ED50 as the dose at which the effect has come halfway, by size or by number of responders. Read a high ED50 as weaker potency. A word on the IC50: it is the concentration at which inhibition is half-maximal. Low values mean higher potency, high ones lower potency. On to `OCCCN1CCN(C2=Nc3ccccc3Cn3c2cc2ccccc23)CC1`, for which the ED50 stood at 0.69 mg/kg in the experiment on Cavia porcellus [2] and 0.08 mg/kg in the experiment on Rattus norvegicus [9]. Also, the inhibition in vivo at 0.12 mg/kg in the experiment on Rattus norvegicus [3] stood at 58.8%; in the experiment on Rattus norvegicus [4], 6.8%; in the experiment on Rattus norvegicus [10], 24.9%. The inhibition in vivo at 0.37 mg/kg in the experiment on Rattus norvegicus [5] was determined as 53%; with Rattus norvegicus [7] it was 53.2%; in the experiment with Rattus norvegicus [8], 92.9%. Also, the inhibition in vivo at 1 mg/kg in the experiment on Cavia porcellus [6] turned out to be 64%. Besides, half-maximal inhibition in the experiment on Rattus norvegicus [11] (IC50) required 15.2 µM.
With `O=C([O-])c1cc(=O)c2c(OCC(O)COc3cccc4oc(C(=O)[O-])cc(=O)c34)cccc2o1.[Na+].[Na+]` [CROMOLYN SODIUM], the inhibition in vivo at 1 mg/kg in the experiment on Rattus norvegicus [12] turned out to be 37%; with Rattus norvegicus [16] it was 0%. Moreover, the inhibition in vivo at 10 mg/kg in the experiment with Rattus norvegicus [13] was 97%; in the experiment with Rattus norvegicus [14], 21.4%; with Rattus norvegicus [17], 8.5%. Further, in the experiment on Cavia porcellus [15], the inhibition in vivo at 100 mg/kg is 25%. Besides, the ED50 with Rattus norvegicus [9] worked out at 2.55 mg/kg. In addition, the IC50 with Rattus norvegicus [11] turned out to be 256 µM.
Take `c1ccc2c(c1)Cn1c(cc3ccccc31)C(N1CCOCC1)=N2`: the inhibition in vivo at 10 mg/kg in the experiment on Rattus norvegicus [18] amounted to 0.4%.
As for `CCOC(=O)N1CCN(C2=Nc3ccccc3Cn3c2cc2ccccc23)CC1`, the inhibition in vivo at 0.37 mg/kg in the experiment with Rattus norvegicus [8] worked out at 38.7%. This molecule gave an ED50 in the experiment on Rattus norvegicus [9] of 0.67 mg/kg.
For `CCCCN1CCN(C2=Nc3ccccc3Cn3c2cc2ccccc23)CC1`, the inhibition in vivo at 0.37 mg/kg with Rattus norvegicus [8] was found to be 39.9%. For the same molecule, the 50% effective dose (ED50) with Rattus norvegicus [9] came to 1.32 mg/kg.
